Experimental data from different studies.
Each line is one published result; the experiments were not run side by side.
AVPR2: Vasopressin V2 receptor (AVPR2, Homo sapiens, UniProt P30518)
HTR1E: 5-hydroxytryptamine receptor 1E (HTR1E, Homo sapiens, UniProt P28566)

| SMILES | target | assay | EC50 [µM] |
| --- | --- | --- | --- |
| CC(C)=CCNc1ncnc2c1ncn2[C@@H]1O[C@H](CO)[C@@H](O)[C@H]1O | Adenosine receptor A3 (ADORA3, Homo sapiens, UniProt P0DMS8, V169L) | G protein activation, agonist | 1.2 |
| CCCc1ccc(/N=C(/Nc2nnc(C)s2)N2N=C(C)SC2c2ccc(C)cc2)cc1 (stereo not drawn) | AVPR2 | cAMP, positive allosteric modulator | 3.9 |
| CN(C)c1ncnc2c1ncn2[C@@H]1O[C@H](CO)[C@@H](O)[C@H]1O | Adenosine receptor A3 (ADORA3, Homo sapiens, UniProt P0DMS8, I253Q) | G protein activation, agonist | 46 |
| COc1ccccc1N1CCN(CCCCN2C(=O)c3ccccc3C2=O)CC1 | HTR1E | G protein activation, agonist, BRET | 2.17 |
| CC1=NN(/C(=N/c2nnc(C)s2)Nc2ccc(C)c(C)c2)C(c2ccc(F)c(C(F)(F)F)c2)S1 (stereo not drawn) | AVPR2 | cAMP, positive allosteric modulator | > 50 |
| CN(C)CCOC1=Cc2ccccc2Sc2ccc(Cl)cc21 | HTR1E | G protein activation, agonist, BRET | 0.622 |
| CC1=NN(/C(=N\c2ccccc2F)Nc2nnc(C)s2)C(c2ccc(C)cc2)S1 (stereo not drawn) | AVPR2 | cAMP, positive allosteric modulator | 41.4 |
| CN1CCN2c3ncccc3Cc3ccccc3C2C1 (stereo not drawn) | HTR1E | G protein activation, agonist, BRET | 0.755 |
| CC(C)=CCn1cnc(=N)c2[nH]cnc21 | G-protein coupled receptor 84 (GPR84, Homo sapiens, UniProt Q9NQS5) | cAMP, agonist, luciferase | 32 |
